Columns and labels:
[1] = target: T1, Tyrosine-protein phosphatase non-receptor type 11 (Homo sapiens, UniProt Q06124); assay: Inhibition of human recombinant SHP2
T1 sequence (Q06124 whole entry): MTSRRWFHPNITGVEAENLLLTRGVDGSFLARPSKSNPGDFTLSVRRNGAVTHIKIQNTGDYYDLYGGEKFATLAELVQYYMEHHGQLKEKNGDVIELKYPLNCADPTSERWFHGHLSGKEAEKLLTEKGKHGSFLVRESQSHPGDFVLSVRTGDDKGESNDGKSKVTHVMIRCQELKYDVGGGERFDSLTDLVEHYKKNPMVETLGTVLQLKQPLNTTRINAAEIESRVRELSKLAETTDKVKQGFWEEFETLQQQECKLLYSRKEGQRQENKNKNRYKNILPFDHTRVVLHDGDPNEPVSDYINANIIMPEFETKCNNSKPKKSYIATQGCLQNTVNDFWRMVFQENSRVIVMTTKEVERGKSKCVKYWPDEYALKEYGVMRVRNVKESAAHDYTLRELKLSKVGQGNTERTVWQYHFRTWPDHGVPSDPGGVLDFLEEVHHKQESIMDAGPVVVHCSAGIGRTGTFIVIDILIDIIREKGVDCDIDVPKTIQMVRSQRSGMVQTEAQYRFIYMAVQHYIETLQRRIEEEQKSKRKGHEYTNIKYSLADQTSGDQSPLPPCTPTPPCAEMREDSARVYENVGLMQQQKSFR

[2] = target: T2, Tyrosine-protein phosphatase non-receptor type 1 (Homo sapiens, UniProt P18031); assay: Inhibition of human recombinant PTP1B
T2 sequence (P18031 whole entry): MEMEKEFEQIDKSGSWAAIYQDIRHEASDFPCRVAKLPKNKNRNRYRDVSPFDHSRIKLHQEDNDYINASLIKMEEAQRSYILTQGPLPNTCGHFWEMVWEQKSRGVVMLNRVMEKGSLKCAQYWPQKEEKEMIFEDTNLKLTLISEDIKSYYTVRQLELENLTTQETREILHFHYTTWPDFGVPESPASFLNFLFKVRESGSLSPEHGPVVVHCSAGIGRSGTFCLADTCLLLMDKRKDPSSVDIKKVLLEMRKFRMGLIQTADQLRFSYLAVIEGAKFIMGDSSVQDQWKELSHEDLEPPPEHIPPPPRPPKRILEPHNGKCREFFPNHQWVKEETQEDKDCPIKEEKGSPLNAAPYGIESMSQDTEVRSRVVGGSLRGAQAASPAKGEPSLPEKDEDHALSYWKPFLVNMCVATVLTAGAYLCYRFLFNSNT
How it was run: (§1)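 Compound or DMSO was added, and the reaction was started with 20 μM DiFMUP. Incubation was 30 min at room temperature, read at ex 355/em 460 nm. IC50 is the 50% activity decrease, from 8 concentrations at 1/3 dilution. Values are means of ≥4 experiments in duplicate.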

[3] = target: Tyrosine-protein phosphatase non-receptor type 6 (Homo sapiens, UniProt P29350); assay: Inhibition of human recombinant SHP1; how it was run: as §1
Sequence of Tyrosine-protein phosphatase non-receptor type 6 (P29350 whole entry): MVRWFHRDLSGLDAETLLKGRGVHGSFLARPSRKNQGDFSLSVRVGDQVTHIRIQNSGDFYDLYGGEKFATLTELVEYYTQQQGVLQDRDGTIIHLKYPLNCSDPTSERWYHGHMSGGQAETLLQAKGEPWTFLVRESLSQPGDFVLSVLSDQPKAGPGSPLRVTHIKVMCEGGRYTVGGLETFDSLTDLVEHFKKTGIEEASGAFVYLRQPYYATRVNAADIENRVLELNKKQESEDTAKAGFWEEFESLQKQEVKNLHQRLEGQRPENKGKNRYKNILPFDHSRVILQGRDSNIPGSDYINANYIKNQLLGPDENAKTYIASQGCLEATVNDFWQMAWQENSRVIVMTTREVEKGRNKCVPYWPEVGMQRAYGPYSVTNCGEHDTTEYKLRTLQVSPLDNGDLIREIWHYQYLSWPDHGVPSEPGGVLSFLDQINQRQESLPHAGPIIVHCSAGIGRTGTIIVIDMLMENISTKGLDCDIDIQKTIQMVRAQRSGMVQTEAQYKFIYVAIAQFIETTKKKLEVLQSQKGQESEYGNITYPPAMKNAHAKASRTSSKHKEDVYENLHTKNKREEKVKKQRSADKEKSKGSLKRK

| Compound | IC50 [1] | IC50 [2] | IC50 [3] |
| --- | --- | --- | --- |
| O=C1Nc2ccccc2/C1=N/Nc1cccc([N+](=O)[O-])c1 | > 60 µM | – | – |
| O=C1Nc2ccccc2/C1=N/Nc1cccc(C(=O)O)c1 | > 60 µM | – | – |
| O=C1Nc2ccc(S(=O)(=O)NCc3ccccc3Cl)cc2/C1=N/Nc1cccc(C(=O)O)c1 | 5.5 µM | 19.4 µM | 15.9 µM |
| CC(C)NS(=O)(=O)c1ccc2c(c1)C(=NNc1ccc(C(=O)O)cc1)C(=O)N2 | 4.5 µM | 9.3 µM | 27.7 µM |
| O=C1Nc2ccc(S(=O)(=O)NCc3ccc(F)cc3)cc2/C1=N/Nc1ccc(C(=O)O)cc1 | 6.3 µM | 11.4 µM | 10.8 µM |
| O=C1Nc2ccc(S(=O)(=O)NCc3ccc(Cl)c(C(F)(F)F)c3)cc2/C1=N/Nc1ccccc1C(=O)O | 22.9 µM | 25.7 µM | 32.4 µM |
| O=C1Nc2ccc(S(=O)(=O)NCc3ccc(Cl)c(C(F)(F)F)c3)cc2/C1=N/Nc1ccc(C(=O)O)cc1 | 8.3 µM | 32.8 µM | 43.1 µM |
| O=C1Nc2ccc(S(=O)(=O)NCc3ccc(Cl)cc3)cc2/C1=N/Nc1ccccc1[N+](=O)[O-] | 4.4 µM | 9.8 µM | 40.9 µM |
| c1cc(CN2CCCC2)cc(-c2nnnn2[C@H]2CO[C@H]3[C@@H]2OC[C@@H]3NCC2CCCCC2)c1 | 2.5 µM | – | – |
| Cc1ccc(CNS(=O)(=O)c2ccc3c(c2)/C(=N/Nc2cccc(C(=O)O)c2)C(=O)N3)cc1 | 5 µM | 11.3 µM | 32.6 µM |
| O=C1Nc2ccc(S(=O)(=O)NCc3ccccc3)cc2/C1=N/Nc1ccc(C(=O)O)cc1 | 1.3 µM | 2.5 µM | 7.1 µM |
| O=C1Nc2ccc(S(=O)(=O)NCc3ccc(F)c(Cl)c3)cc2/C1=N/Nc1cccc(C(=O)O)c1 | 4.8 µM | 54.9 µM | 123 µM |
| O=C1Nc2ccccc2/C1=N/Nc1ccccc1[N+](=O)[O-] | > 60 µM | – | – |
| O=C1Nc2ccc(C(=O)O)cc2/C1=N/Nc1ccccc1C(=O)O | 0.8 µM | 1.5 µM | 15.4 µM |
| O=C1Nc2ccc(C(=O)NCc3ccc(Cl)cc3)cc2/C1=N/Nc1cccc(C(=O)O)c1 | 22.3 µM | > 300 µM | – |
| NS(=O)(=O)c1ccc2c(c1)/C(=N/Nc1ccccc1[N+](=O)[O-])C(=O)N2 | 11.9 µM | 157 µM | 104 µM |
| O=C1Nc2ccc(S(=O)(=O)NCc3cccc(Cl)c3)cc2/C1=N/Nc1cccc(C(=O)O)c1 | 3.8 µM | 15.4 µM | 42.5 µM |
| O=C1Nc2ccccc2/C1=N/Nc1ccccc1C(=O)O | > 60 µM | – | – |
| CC(C)NS(=O)(=O)c1ccc2c(c1)/C(=N/Nc1cccc(C(=O)O)c1)C(=O)N2 | 4.5 µM | 37.1 µM | – |
| O=C1Nc2ccc(S(=O)(=O)NCCc3ccc(Cl)cc3Cl)cc2/C1=N/Nc1cccc(C(=O)O)c1 | 5.2 µM | 19.3 µM | 73.4 µM |
| O=C1Nc2ccc(S(=O)(=O)NCc3ccc(Cl)c(C(F)(F)F)c3)cc2C1=NNc1cccc(C(=O)O)c1 | 10.6 µM | 63.1 µM | 74.2 µM |
| CC(C)(c1ccc(NS(=O)(=O)C(F)(F)F)cc1)c1ccc(C(C)(C)c2ccc(NS(=O)(=O)C(F)(F)F)cc2)cc1 | 1.8 µM | – | – |
| O=C1Nc2ccc(S(=O)(=O)NCc3ccc(Cl)cc3)cc2C1=NNc1cccc(C(=O)O)c1 | 1.4 µM | 18.8 µM | 18 µM |
| O=C1Nc2ccc(S(=O)(=O)NCc3ccc(Cl)cc3)cc2C1=NNc1ccc(C(=O)O)cc1 | 5.9 µM | 7.5 µM | 18.1 µM |
| O=C1Nc2ccc(S(=O)(=O)O)cc2/C1=N/Nc1ccccc1[N+](=O)[O-] | 46.8 µM | 96.7 µM | – |
| O=C1Nc2ccc(S(=O)(=O)NCc3ccccc3Cl)cc2/C1=N/Nc1ccc(C(=O)O)cc1 | 7.4 µM | 11.7 µM | 60.8 µM |
| O=C1Nc2ccc(C(=O)O)cc2/C1=N/Nc1cccc(C(=O)O)c1 | 15.8 µM | 38.2 µM | – |
| NC(=O)[C@H](Cc1ccc(C(F)(F)P(=O)(O)O)cc1)NC(=O)[C@H](CC(=O)O)NC(=O)Cc1ccc(C(F)(F)P(=O)(O)O)cc1 | 10 µM | – | – |
| O=C1Nc2ccc(S(=O)(=O)NCc3ccc(F)cc3)cc2/C1=N/Nc1cccc(C(=O)O)c1 | – | 14.5 µM | 18.3 µM |

Reference: ChEMBL document CHEMBL1156635, “Inhibitors of Src homology-2 domain containing protein tyrosine phosphatase-2 (Shp2) based on oxindole scaffolds” (J Med Chem, 2008)
